Compound activity deposited in PubChem by several laboratories.
Only some compounds are listed: those with a hit (about 4.8% of all), similar ones and a draw of the others.
pPAFAH FP inh: pPAFAH (human) enzyme inhibition. Q13093. recombinant pPAFAH, FP-rhodamine probe fluorescence polarization. inhibition, % at 3.39 µM. 1.5% of 330,000 active;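 active = inhibition above the mean inhibition across the screen plus 3 SD, cut at about 25% in these data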;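 also: inhibitors block binding of the rhodamine activity-based probe so polarization drops; 0% = enzyme with DMSO and 100% = wells lacking pPAFAH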
PAFAH2 FP inh: PAFAH2 (human) inhibition. Q99487. recombinant PAFAH2, FP-rhodamine activity probe, fluorescence polarization. inhibition, % at 3.39 µM. 0.99% of 340,000 active;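 active = inhibition above the mean over all tested compounds plus 3 SD, cut at about 30% in these data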;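 also: inhibitors block probe labeling of enzyme so polarization drops; 0% = enzyme with DMSO and 100% = wells lacking PAFAH2 protein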
PAFAH1B2 FP inh: inhibitors of human PAFAH1B2; 1.2% of 340,000 active; inhibition, % at 3.39 µM; P68402; recombinant PAFAH1B2, FP-rhodamine activity probe, fluorescence polarization; AID 492953;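 active = inhibition above the mean of all tested compounds plus 3 SD, cut at about 24% in these data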;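 also: 0% = enzyme with DMSO and 100% = wells lacking PAFAH1B2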
GRIN3A LBD mod: NR3A (human) ligand-binding domain modulation; Tm shift relative to glycine control, % at 25 µM; 2.5% of 340,000 active; NR3A LBD differential scanning fluorimetry, Tm shift; 0% = protein alone, 100% = glycine-bound protein;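 active = melting temperature shift of at least 10% of the positive control shift, at one fixed dose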
UCH37 inh: inhibitors of human deubiquitinating enzyme UCH37; Q9Y5K5; purified proteasome/UCH37, Ub-AMC cleavage fluorescence; inhibition, % (no concentration beside the values); 0.33% of 330,000 active; AID 588478;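 active = mean inhibition over replicate wells above about 20%, limit read from the data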;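 also: 0% = compound-free wells with enzyme and 100% = wells lacking proteasome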
Target sequence (Q9Y5K5 whole entry, looked up): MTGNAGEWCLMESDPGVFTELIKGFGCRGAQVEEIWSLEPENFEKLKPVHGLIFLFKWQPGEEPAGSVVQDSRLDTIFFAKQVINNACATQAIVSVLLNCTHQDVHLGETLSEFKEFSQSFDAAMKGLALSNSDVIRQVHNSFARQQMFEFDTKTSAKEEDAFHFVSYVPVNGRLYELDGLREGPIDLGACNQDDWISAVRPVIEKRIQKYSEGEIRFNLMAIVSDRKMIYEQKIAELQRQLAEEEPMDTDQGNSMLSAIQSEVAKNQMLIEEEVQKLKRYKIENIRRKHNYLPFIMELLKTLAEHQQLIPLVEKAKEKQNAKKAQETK
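Material: Human UCH37 enzyme supplied as purified proteasome complex | Schedule: 30 min preincubation with enzyme, 25 min cleavage at room temperature | Detection: AMC fluorescence 355/460 nm | Measure: % inhibition of Ub-AMC cleavage fluorescence | Controls: Wells without proteasome as full block, compound-free enzyme plus substrate as uninhibited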
PAFAH1B3 FP inh: PAFAH1B3 (human) inhibition | Q15102 | recombinant PAFAH1B3, FP-rhodamine probe, fluorescence polarization | inhibition, % at 3.39 µM | 0.28% of 340,000 active;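 active = inhibition above the screen-wide average of all tested compounds plus 3 SD, cut at about 25% in these data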;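 also: 0% = enzyme with DMSO only and 100% = wells lacking PAFAH1B3 protein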
Target sequence (Q15102 whole entry, looked up): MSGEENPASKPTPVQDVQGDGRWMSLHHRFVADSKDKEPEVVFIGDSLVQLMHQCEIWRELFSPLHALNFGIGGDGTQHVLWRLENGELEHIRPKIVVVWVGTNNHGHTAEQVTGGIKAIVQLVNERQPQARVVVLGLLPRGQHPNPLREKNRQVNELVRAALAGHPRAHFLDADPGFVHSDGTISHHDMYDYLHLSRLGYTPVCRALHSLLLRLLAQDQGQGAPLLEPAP
PAFAH2 confirm: confirmation of human PAFAH2 inhibitors | shares compounds with PAFAH2 FP inh | recombinant PAFAH2, FP-rhodamine activity probe, fluorescence polarization | inhibition, % at 3.39 µM | 65% of 2,300 active | AID 493030;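 active = mean inhibition over three repeats above a set limit taken from the earlier primary screen, cut at about 30% in these data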;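 also: inhibitor blocks binding of rhodamine activity probe so polarization falls; 0% = enzyme with DMSO and 100% = wells lacking PAFAH2 protein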
Numbers without * were called inactive; nt = no result shown.

SMILES | pPAFAH FP inh | PAFAH2 FP inh | PAFAH1B2 FP inh | GRIN3A LBD mod | UCH37 inh | PAFAH1B3 FP inh | PAFAH2 confirm
Cc1cccc(/C(N)=N/OC(=O)c2ccc3c(c2)OCO3)c1 | 0 | 42* | 4 | -18 | 7 | 6 | 36*
Cc1ccccc1S(=O)(=O)/N=C(/Nc1nc2ccccc2s1)c1ccccc1 | 2 | 36* | -1 | 1 | -105 | 4 | 30*
COc1cccc(/C=C/C(=O)OCC(=O)NCCc2ccccc2)c1 | 5 | 32* | -2 | -3 | -10 | 4 | 23
CC(=O)ON=Cc1c(Cl)n(C)c2ccccc12 | nt | nt | nt | nt | 2 | nt | nt
Cn1c(CNC(=O)CCNC(=O)c2ccccc2)cc(=O)n(C)c1=O | 2 | 5 | 4 | 0 | -1 | 5 | nt
COc1cc(C=NNC(=O)c2cccnc2)cc(Br)c1O | nt | nt | nt | nt | 17 | nt | nt
O=C(COC(=O)CC(NC(=O)c1ccccc1Cl)c1ccccc1)Nc1cccc(F)c1 (centres undefined) | 8 | 82* | 5 | -3 | 6 | -10 | 76*
COc1ccc(OC)c(NC(=O)COC(=O)c2ccc(OC)c(S(=O)(=O)N3CCOCC3)c2)c1 | 0 | 13 | 5 | 0 | -2 | 12 | nt
COC(=O)NN=Cc1cn(Cc2c(Cl)cccc2Cl)c2ccccc12 | nt | nt | nt | nt | 4 | nt | nt
CC12CCC(CC1=N/N=C1/NC(=O)/C(=C\c3ccc(Cl)cc3)S1)C2(C)C (centres undefined) | nt | nt | nt | nt | 2 | nt | nt
COc1ccc(NC(=O)CON=C2CCCc3nonc32)cc1 | nt | nt | nt | nt | 4 | nt | nt
Cc1ccc(S(=O)(=O)N(C)C)cc1NC(=O)COC(=O)c1ccc2c(c1)OCO2 | 0 | 60* | 2 | -3 | 1 | -3 | 52*
COC(=O)c1c(NC(=O)c2cccc(S(=O)(=O)N3CCN(C)CC3)c2)sc(C)c1C | 5 | 30* | 1 | -8 | 0 | -2 | 16
CC(=NNC(=O)CCc1c[nH]c2ccccc12)c1ccc([N+](=O)[O-])cc1 | nt | nt | nt | nt | 2 | nt | nt
Cc1cc(/C=C2/SC(=S)N(c3ccc([N+](=O)[O-])cc3)C2=O)c(C)n1-c1cccnc1 | 7 | 11 | 2 | 1 | 13 | 10 | nt
C[C@H](NS(=O)(=O)c1ccc(Cl)cc1)C(=O)OCC(=O)NC(=O)Nc1ccc2c(c1)OCCO2 | 8 | 9 | 5 | -7 | 4 | 5 | nt
COc1cc(C=Nn2cnn(Cc3ccccc3Cl)c2=S)cc(OC)c1OC | nt | nt | nt | nt | 4 | nt | nt
COC(=O)[C@H](Cc1ccccc1)NC(=O)NCc1ccccc1 | 0 | 7 | 7 | 1 | -1 | 2 | nt
CCN(CC)c1ccc(C=NNC(=O)Cc2ccc(OC)c(OC)c2)cc1 | nt | nt | nt | nt | -224 | nt | nt
COc1ccc(CCNC(=O)c2cc3c(=O)n4ccccc4nc3n(CCCN3CCOCC3)c2=N)cc1OC | -10 | -7 | 0 | 0 | nt | 10 | nt
C/C(CC(=O)Nc1ccc(N(C)C)cc1)=N\NC(=O)Cc1csc(N)n1 | 9 | 49* | 3 | -2 | nt | 3 | 7
CCN(c1cccc(C)c1)C1C(=O)c2ccccc2N1C(C)=O (centres undefined) | 0 | 38* | 12 | 0 | -11 | 6 | 12
Cc1ccc(NC(=O)COC(=O)c2ccco2)cc1S(=O)(=O)N1CCOCC1 | -6 | 66* | 2 | -2 | 1 | -3 | 60*
COc1cc(/C=C2/C(=O)NN(c3ccc(C)c(Cl)c3)C2=O)cc([N+](=O)[O-])c1O | nt | 25 | 21 | 4 | 19 | 21 | nt
CSCCC(NS(=O)(=O)c1ccc(Cl)cc1)C(=O)O (centres undefined) | -2 | 35* | 4 | -1 | 0 | -1 | 29
SMILES | pPAFAH FP inh | PAFAH2 FP inh | PAFAH1B2 FP inh | GRIN3A LBD mod | UCH37 inh | PAFAH1B3 FP inh | PAFAH2 confirm
COc1cc(C(C)=O)ccc1COc1ccc(C(=O)OCC(=O)NC(C)(C)C)cc1OC | 20 | 74* | -2 | -3 | 4 | -3 | 79*
Cc1ccc(NC(=O)COC(=O)/C=C/c2c(C)nn(-c3ccc(F)cc3)c2Cl)cc1F | 3 | 72* | 1 | 5 | 4 | 2 | 57*
O=[N+]([O-])c1ccc(O)c(N=Cc2sc3ccccc3c2O)c1 | 14 | 33* | -5 | 16* | 6 | 3 | 16
COc1ccccc1/C=C/C(=O)OCC(=O)NC1CC1 | nt | 64* | 3 | 0 | -68 | 8 | 64*
Oc1[nH]c2ccccc2c1N=Nc1nc2ccccc2s1 | 8 | 52* | 7 | 2 | 5 | -3 | 20
COc1ccc(N)c2c1C(=O)c1ccccc1C2=O | 17 | 27 | 13 | 0 | 6 | 13 | nt
Cc1nc(NC(=O)COC(=O)c2cccs2)c(Cl)cc1Cl | nt | 43* | 2 | 3 | 2 | 2 | 29
Cc1ccccc1NC(=S)N/N=C/c1ccc(O)cc1O | 5 | 33* | 11 | 5 | nt | 6 | 15
Cc1cccc(C=NNc2ccc3ccccc3n2)c1 | nt | nt | nt | nt | -9 | nt | nt
Cc1ccsc1C(=O)OCC(=O)N(C)C1CCCCC1 | 3 | 36* | 13 | 0 | 2 | 3 | 17
COc1cc(/C=C/C(=O)OCC(=O)NCc2cccs2)ccc1OC(F)F | 6 | 33* | -1 | -1 | -12 | 3 | 51*
O=c1oc(/C=C/c2ccccc2)nc2sc3c(c12)CCC3 | 6 | 66* | 0 | 1 | -6 | 15 | 60*
O=C(O)CN=C(NS(=O)(=O)c1ccc(Cl)cc1)c1ccccc1 | -7 | 35* | 12 | 0 | 2 | 1 | 7
Cc1ccc(Cl)cc1NC(=O)COC(=O)CC1CCCCC1 | 13 | 31* | 11 | -4 | 0 | 6 | 22
CC(=NNC(=O)c1nn(C)c(C)c1Br)c1ccc(NC(=O)C2CCCC2)cc1 | nt | nt | nt | nt | -25 | nt | nt
O=C(Nc1ccc(S(=O)(=O)NC2=NCCCCC2)cc1)c1cccc(S(=O)(=O)N2CCOCC2)c1 | -3 | -5 | 1 | 1 | -1 | 7 | nt
